Results: ChEMBL document CHEMBL4130581, “Securamine Derivatives from the Arctic Bryozoan Securiflustra securifrons” (J Nat Prod, 2017)
Active and inactive are the calls of the source. No cut-off for these calls is given here.

Legend:
[1] = system: A2058; assay: Cytotoxicity in human A2058 cells assessed as reduction in cell survival incubated for 72 hrs by MTS assay; type: functional, cell-based; settings: A2058, 72 h
How it was run: (§1)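 A2058 human melanoma cells grown in D-MEM with 10% FBS and L-alanyl-L-glutamine at 37 °C, 5% CO2. Seeded at 2000 cells/well and allowed to adhere 24 h. Exposed to a range of concentrations for 4, 24, 48 or 72 h. MTS added for 1 h, then absorbance read at 485 nm. Survival normalised to 1% DMSO (negative) and 0.5% Triton X-100 (positive) controls. Triplicate wells, three independent experiments.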

[2] = system: HT-29; assay: Cytotoxicity in human HT-29 cells assessed as reduction in cell survival incubated for 72 hrs by MTS assay; type: functional, cell-based; settings: HT-29, 72 h
How it was run: (§2)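 HT-29 colon adenocarcinoma cells kept in RPMI with 10% FBS and L-alanyl-L-glutamine at 37 °C, 5% CO2. Seeded at 2000 cells/well and left 24 h before 72 h exposure to various concentrations. MTS reagent for 1 h, then absorbance at 485 nm. Survival scaled between 1% DMSO and 0.5% Triton X-100 controls. IC50 from eight concentration points. Means ± SD of three independent determinations.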

[3] = system: MCF7; assay: Cytotoxicity in human MCF7 cells assessed as reduction in cell survival incubated for 72 hrs by MTS assay; type: functional, cell-based; settings: MCF7, 72 h
How it was run: (§3)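 MCF-7 breast adenocarcinoma cells in E-MEM with 10% FBS, L-alanyl-L-glutamine, nonessential amino acids, sodium pyruvate and sodium bicarbonate at 37 °C, 5% CO2. Plated at 2000 cells/well and left 24 h, then treated 72 h across a concentration range. MTS for 1 h, read at 485 nm. Survival relative to 1% DMSO and 0.5% Triton X-100 controls. IC50 by regression on eight concentrations. Three independent experiments, mean ± SD.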

[4] = system: MRC5; assay: Cytotoxicity in human MRC5 cells assessed as reduction in cell survival incubated for 72 hrs by MTS assay; type: cell-based; settings: MRC5, 72 h
How it was run: (§4)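 Nonmalignant MRC-5 lung fibroblasts in supplemented E-MEM (10% FBS, glutamine, NEAA, pyruvate, bicarbonate) at 37 °C, 5% CO2. Seeded at 4000 cells/well and allowed 24 h to adhere. Exposed to ranging concentrations for 24 or 72 h. MTS added for 1 h, absorbance at 485 nm. Survival normalised to 1% DMSO and 0.5% Triton X-100 controls. Triplicates, three independent experiments.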

[5] = system: A2058; assay: Cytotoxicity in human A2058 cells assessed as reduction in cell survival by MTS assay; type: functional, cell-based; settings: TDE = time-dependent effect; how it was run: as §1
[6] = system: HT-29; assay: Cytotoxicity in human HT-29 cells assessed as reduction in cell survival by MTS assay; type: functional, cell-based; settings: TDE = time-dependent effect; how it was run: as §2
[7] = system: MCF7; assay: Cytotoxicity in human MCF7 cells assessed as reduction in cell survival by MTS assay; type: functional, cell-based; settings: TDE = time-dependent effect; how it was run: as §3
[8] = system: MRC5; assay: Cytotoxicity in human MRC5 cells assessed as reduction in cell survival by MTS assay; type: cell-based; settings: TDE = time-dependent effect; how it was run: as §4
[9] = system: A2058; assay: Cytotoxicity in human A2058 cells assessed as reduction in cell survival at 0.313 to 10 uM incubated for 4 hrs by MTS assay; type: functional, cell-based; how it was run: as §1
[10] = system: A2058; assay: Cytotoxicity in human A2058 cells assessed as reduction in cell survival incubated for 24 hrs by MTS assay; type: functional, cell-based; settings: A2058, 24 h; how it was run: as §1
[11] = system: A2058; assay: Cytotoxicity in human A2058 cells assessed as reduction in cell survival incubated for 48 hrs by MTS assay; type: functional, cell-based; settings: A2058, 48 h; how it was run: as §1
[12] = system: MRC5; assay: Cytotoxicity in human MRC5 cells assessed as reduction in cell survival incubated for 24 hrs by MTS assay; type: cell-based; settings: MRC5, 24 h; how it was run: as §4

Compound	IC50 [1]	IC50 [2]	IC50 [3]	IC50 [4]	Activity [5]	Activity [6]	Activity [7]	Activity [8]	Activity [9]	IC50 [10]	IC50 [11]	IC50 [12]
CO[C@H]1[C@H](O)C2=NC(=O)N[C@@]23N2c4cc(Br)c(Br)c(Br)c4[C@H]4CC(=O)N1[C@]42C[C@H](Cl)C3(C)C	> 50 µM	> 50 µM	> 50 µM	> 50 µM								
CC1(C)[C@@H](Cl)C[C@]23[C@@H]4CC(=O)N2C=CC2=NC(=O)N[C@@]21N3c1cc(Br)ccc14	20 µM	21 µM	23 µM	30 µM								
CC1(C)[C@@H](Cl)C[C@]23[C@@H]4CC(=O)N2C=CC2=NC(=O)N[C@@]21N3c1cc(Br)c(Br)c(Br)c14	1.4 µM	1.9 µM	2.1 µM	2.7 µM	Tde	Tde	Tde	Tde	inactive	2.8 µM	1.8 µM	> 10 µM
CC1(C)[C@@H](Cl)C[C@]23[C@@H]4CC(=O)N2C=CC2=NC(=O)N[C@@]21N3c1cc(Br)c(Br)cc14	2.7 µM	2.5 µM	2.4 µM	5.3 µM								
CC1(C)[C@@H](Cl)C[C@]23[C@@H]4CC(=O)N2C=CC2=NC(=O)N[C@@]21N3c1cc(Br)cc(Br)c14	6.7 µM	10 µM	8.5 µM	9.6 µM								
